Experimental data from ChEMBL document CHEMBL1125712 (J Med Chem, 1991).
Activity calls are given as the source filed them. No cut-off for these calls is given here.

Key:
Rattus norvegicus [1] = organism: Rattus norvegicus; assay: animal or person; type: functional
Rattus norvegicus [2] = assay: Compound was evaluated for the ED50(acute) in male Sprague-Dawley rats(n=4) treated with streptozotocin (85 mg/kg intravenously).; type: functional; settings: oral
Method in brief: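 Streptozotocin-diabetic rats (85 mg/kg iv) dosed by oral gavage, aqueous suspension or solution, at 4, 7 and 24 h. Killed at 27 h. […] ED50 from log linear regression.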

[3] = biological target: Aldo-keto reductase family 1 member B1 (Homo sapiens, UniProt P15121); assay: Inhibition of aldose reductase (aldo-keto reductase, AKR1B1) isolated from human placenta.
[4] = system: aldose reductase (Rattus norvegicus); assay: In vivo inhibition of sorbitol accumulation in the rat following 10 mg/kg p.o. administration; Not significant.; settings: at 10 mg/kg
[5] = Compound was evaluated for the apparent pKa (dioxane/water) the ratio 2:1; type: physicochemical; settings: dioxane/water 2:1
[6] = Partition coefficient (logP); type: physicochemical; settings: octanol/water
[7] = Compound was evaluated for the apparent pKa (dioxane/water) in the ratio 1:1; type: physicochemical; settings: dioxane/water 1:1
[8] = system: aldose reductase (Rattus norvegicus); assay: In vivo inhibition of sorbitol accumulation in the rat following 10 mg/kg p.o. administration.; settings: at 10 mg/kg
Rattus norvegicus [9] = organism: Rattus norvegicus; settings: at 25 mg/kg
Rattus norvegicus [10] = assay: Compound was evaluated for the ED50(chronic) in male Sprague-Dawley rats(n=5) treated with streptozotocin (85 mg/kg intravenously).; settings: oral

| IC50 [3] [nM] | SMILES | also measured |
| --- | --- | --- |
| 19 | O=C(O)Cc1nn(Cc2nc3ccccc3s2)c(=O)c2ccccc12 | inhibition in vivo at 25 mg/kg (Rattus norvegicus [1]; dose 25 mg/kg, route oral): 67%; ED50 (Rattus norvegicus [2]): 18.5 mg/kg |
| 5700 | O=C(O)Cc1nn(Cc2cccc(-c3nc4ccccc4s3)c2)c(=O)c2ccccc12 | – |
| 10 | O=C(O)Cc1nn(Cc2nc3ccccc3s2)c(=O)c2cc(Cl)c(Cl)cc12 | – |
| 43 | CC(c1nc2ccccc2s1)n1nc(CC(=O)O)c2ccccc2c1=O (configuration not stated) | inhibition in vivo at 25 mg/kg (Rattus norvegicus [1]; dose 25 mg/kg, route oral): 50% |
| 26 | COc1ccc2c(CC(=O)O)nn(Cc3nc4ccccc4s3)c(=O)c2c1 | inhibition [4]: inactive |
| 100 | O=C(O)Cc1nn(Cc2nc3cc(F)cc(C(F)(F)F)c3s2)c(=O)c2ccccc12 | inhibition [4]: inactive |
| 34 | O=C(O)Cc1nn(Cc2nc3ccccc3s2)c(=O)c2ccc(Cl)cc12 | – |
| 5500 | CN1C(C(=O)Nc2nc3ccccc3s2)=C(O)c2ccccc2S1(=O)=O | – |
| 460 | O=C(O)Cc1nn(CCc2nc3cc(C(F)(F)F)ccc3s2)c(=O)c2ccccc12 | – |
| 37 | O=C1NC(=O)C2(CN(Cc3nc4ccccc4s3)c3ccc(Cl)cc32)N1 (configuration not stated) | – |
| 5.9 | Cc1cc(C)c2sc(Cn3nc(CC(=O)O)c4ccccc4c3=O)nc2c1 | inhibition in vivo at 25 mg/kg (Rattus norvegicus [1]; po): 39% |
| 170 | O=C(O)Cc1nn(Cc2nc3c(Cl)cc(Cl)cc3s2)c(=O)c2ccccc12 | – |
| – | O=C(O)c1nnc(O)c2ccccc12 | pKa [5]: 6.35; logP [6]: 2.42; pKa [7]: 5.49 |
| 4200 | COc1ccc2nc(Cn3nc(CC(=O)O)c4ccccc4c3=O)sc2c1 | – |
| 87 | O=C(O)Cc1nn(Cc2nc3cc(O)cc(O)c3s2)c(=O)c2ccccc12 | – |
| > 1000 | O=C(O)Cc1nn(Cc2ccc(-c3nc4ccccc4s3)cc2)c(=O)c2ccccc12 | – |
| 320 | Cc1ccc2nc(Cn3nc(CC(=O)O)c4ccccc4c3=O)sc2c1F | – |
| 5 | O=C(O)Cc1nn(Cc2nc3cc(Cl)cc(F)c3s2)c(=O)c2ccccc12 | inhibition [8]: 63% |
| 2 | O=C(O)Cc1nn(Cc2nc3c(F)cccc3s2)c(=O)c2ccccc12 | inhibition [4]: inactive |
| 7.1 | O=C(O)Cc1nn(Cc2nc3cc(Cl)ccc3s2)c(=O)c2ccccc12 | inhibition [8]: 73% |
| 37 | CC(c1nc2cc(C(F)(F)F)ccc2s1)n1nc(CC(=O)O)c2ccccc2c1=O (configuration not stated) | – |

| IC50 [3] [nM] | SMILES | also measured |
| --- | --- | --- |
| 25 | O=C(O)Cc1nn(Cc2nc3c(C(F)(F)F)cccc3s2)c(=O)c2ccccc12 | inhibition [8]: 61% |
| 68 | O=C(O)Cc1nn(Cc2nc3cc(F)c(F)cc3s2)c(=O)c2ccccc12 | inhibition in vivo at 25 mg/kg (Rattus norvegicus [1]; dose 25 mg/kg, route oral): 75% |
| 700 | COc1cc(OC)c2sc(Cn3nc(CC(=O)O)c4ccccc4c3=O)nc2c1 | – |
| 15 | O=C(O)Cc1nn(Cc2nc3cccc(Br)c3s2)c(=O)c2ccccc12 | inhibition [8]: 71% |
| 3200 | CC(C)c1ccc2nc(Cn3nc(CC(=O)O)c4ccccc4c3=O)sc2c1 | – |
| 26 | O=C(O)Cc1nn(Cc2nc3ccc(Br)cc3s2)c(=O)c2ccccc12 | – |
| 21 | O=C(O)Cc1nn(Cc2ccc(Br)cc2F)c(=O)c2ccccc12 [PONALRESTAT] | – |
| 620 | O=C(O)Cc1nn(Cc2nc3cc(Cl)cc(C(F)(F)F)c3s2)c(=O)c2ccccc12 | – |
| 4300 | C[S+]([O-])c1ccc2sc(Cn3nc(CC(=O)O)c4ccccc4c3=O)nc2c1 (configuration not stated) | – |
| 12 | O=C(O)Cc1nn(Cc2nc3ccccc3s2)c(=O)c2ccc(Br)cc12 | – |
| 120 | O=C(O)Cc1nn(Cc2nc3cc(C(F)(F)F)c(O)cc3s2)c(=O)c2ccccc12 | inhibition (Rattus norvegicus [9]): inactive |
| 110 | O=C(O)Cc1nn(Cc2nc3cc(Cl)c(F)cc3s2)c(=O)c2ccccc12 | – |
| > 1000 | O=C(O)Cc1nn(-c2nc3ccccc3s2)c(=O)c2ccccc12 | – |
| 140 | O=C1NC(=O)C2(CN(Cc3ccc(F)cc3)c3ccc(F)cc32)N1 (configuration not stated) | – |
| 27 | Cc1ccc2c(=O)n(Cc3nc4ccccc4s3)nc(CC(=O)O)c2c1 | – |
| 26 | Cc1ccc2sc(Cn3nc(CC(=O)O)c4ccccc4c3=O)nc2c1 | inhibition (Rattus norvegicus [9]): inactive |
| 10 | O=C(O)Cc1nn(Cc2nc3c(F)c(F)ccc3s2)c(=O)c2ccccc12 | inhibition [8]: 82% |
| 28 | COc1ccc2c(=O)n(Cc3nc4ccccc4s3)nc(CC(=O)O)c2c1 | – |
| 420 | O=C(O)Cc1nn(Cc2nc3cc(Cl)c(Cl)cc3s2)c(=O)c2ccccc12 | inhibition in vivo at 25 mg/kg (Rattus norvegicus [1]; dose 25 mg/kg, route oral): 34% |
| 690 | O=C(O)Cc1nn(Cc2nc3ccccc3s2)c(=O)c2cc(Br)ccc12 | inhibition [8]: 42% |
| 110 | CC(C)c1ccc2c(=O)n(Cc3nc4ccccc4s3)nc(CC(=O)O)c2c1 | – |

| IC50 [3] [nM] | SMILES | also measured |
| --- | --- | --- |
| 420 | Cc1cccc2c(CC(=O)O)nn(Cc3nc4ccccc4s3)c(=O)c12 | inhibition [4]: inactive |
| 320 | Cc1ccc2nc(Cn3nc(CC(=O)O)c4ccccc4c3=O)sc2c1 | inhibition (Rattus norvegicus [9]): inactive |
| 1 | O=C(O)Cc1nn(Cc2nc3cccc(Cl)c3s2)c(=O)c2ccccc12 | inhibition [8]: 52% |
| 510 | O=C(O)Cc1nn(Cc2nc3c(ccc4ccccc43)s2)c(=O)c2ccccc12 | inhibition (Rattus norvegicus [9]): inactive |
| 5 | O=C(O)Cc1nn(Cc2nc3c(F)ccc(F)c3s2)c(=O)c2ccccc12 | inhibition [8]: 73% |
| 70 | O=C(O)Cc1nn(Cc2nc3ccc(C(F)(F)F)cc3s2)c(=O)c2ccccc12 | inhibition [8]: 65% |
| 76 | O=C(O)Cc1nn(Cc2nc3ccc(Cl)cc3s2)c(=O)c2ccccc12 | inhibition in vivo at 25 mg/kg (Rattus norvegicus [1]; dose 25 mg/kg, route oral): 61% |
| 230 | COc1ccc2sc(Cn3nc(CC(=O)O)c4ccccc4c3=O)nc2c1 | inhibition (Rattus norvegicus [9]): inactive |
| 100 | O=C(O)Cc1nn(Cc2nc3c(Cl)c(Cl)ccc3s2)c(=O)c2ccccc12 | – |
| 350 | O=C(O)Cc1nn(Cc2nc3c(ccc4ccccc43)s2)c(=O)c2ccc(Cl)cc12 [listing 1 of 2 here] | – |
| 1800 | O=C(O)Cc1nn(Cc2nc3ccc(Br)cc3s2)c(=O)c2cc(Cl)c(Cl)cc12 | – |
| 60 | CSc1ccc2sc(Cn3nc(CC(=O)O)c4ccccc4c3=O)nc2c1 | – |
| 41 | O=C(O)Cc1nn(Cc2nc3cc(O)ccc3s2)c(=O)c2ccccc12 | – |
| 10 | O=C(O)Cc1nn(Cc2nc3cccc(C(F)(F)F)c3s2)c(=O)c2ccccc12 | inhibition [8]: 80% |
| 15 | O=C(O)Cc1nn(Cc2nc3ccccc3s2)c(=O)c2cc(Cl)ccc12 | – |
| 26 | CC(c1nc2cc(Cl)ccc2s1)n1nc(CC(=O)O)c2ccccc2c1=O (configuration not stated) | inhibition [8]: 53% |
| 1400 | O=C(O)Cc1nn(Cc2nc3cc(C(F)(F)F)cc(C(F)(F)F)c3s2)c(=O)c2ccccc12 | inhibition [4]: inactive |
| 94 | O=C(O)Cc1nn(Cc2nc3cc(C(F)(F)F)cc(Cl)c3s2)c(=O)c2ccccc12 | inhibition [8]: 26% |
| 6.2 | O=C(O)Cc1nn(Cc2nc3cc(F)cc(Cl)c3s2)c(=O)c2ccccc12 | inhibition [8]: 58% |
| 20 | O=C(O)Cc1nn(Cc2nc3c(Cl)ccc(Cl)c3s2)c(=O)c2ccccc12 | inhibition in vivo at 25 mg/kg (Rattus norvegicus [1]; dose 25 mg/kg, route oral): 65% |
| 100 | O=C(O)Cc1nn(Cc2nc3c(O)cccc3s2)c(=O)c2ccccc12 | inhibition (Rattus norvegicus [9]): inactive |

| IC50 [3] [nM] | SMILES | also measured |
| --- | --- | --- |
| 42 | Cc1cccc2c(CC(=O)O)nn(Cc3nc4c(ccc5ccccc54)s3)c(=O)c12 | inhibition [4]: inactive |
| 4300 | COc1cc2sc(Cn3nc(CC(=O)O)c4ccccc4c3=O)nc2cc1C(F)(F)F | – |
| 1000 | O=C(O)Cc1nn(Cc2nc3ccc(O)cc3s2)c(=O)c2ccccc12 | – |
| 46 | O=C(O)Cc1nn(Cc2nc3ccccc3s2)c(=O)c2ccc([N+](=O)[O-])cc12 | inhibition [4]: inactive |
| 10 | O=C(O)Cc1nn(Cc2nc3cccnc3s2)c(=O)c2ccccc12 | inhibition in vivo at 25 mg/kg (Rattus norvegicus [1]; dose 25 mg/kg, route oral): 83% |
| 300 | O=C(O)Cc1nn(Cc2nc3c(ccc4ccccc43)s2)c(=O)c2ccc(Cl)cc12 [listing 2 of 2 here] | – |
| 33 | O=C(O)Cc1nn(Cc2nc3ccccc3s2)c(=O)c2cc([N+](=O)[O-])ccc12 | – |
| 3.5 | O=C(O)Cc1nn(Cc2nc3c(Cl)cccc3s2)c(=O)c2ccccc12 | inhibition [8]: 63% |
| 17 | O=C(O)Cc1nn(Cc2nc3cc(C(F)(F)F)cc(F)c3s2)c(=O)c2ccccc12 | – |
| 660 | COc1cc(C(F)(F)F)c2sc(Cn3nc(CC(=O)O)c4ccccc4c3=O)nc2c1 | – |
| 100 | COc1cccc2sc(Cn3nc(CC(=O)O)c4ccccc4c3=O)nc12 | inhibition (Rattus norvegicus [9]): inactive |
| 12 | O=C(O)Cc1nn(Cc2nc3ccccc3s2)c(=O)c2cc(C(F)(F)F)ccc12 | inhibition [4]: inactive |
| 30 | O=C(O)Cc1nn(Cc2nc3ccccc3s2)c(=O)c2c(F)cccc12 | – |
| 1700 | CS(=O)(=O)c1ccc2sc(Cn3nc(CC(=O)O)c4ccccc4c3=O)nc2c1 | inhibition [4]: inactive |
| 4 | O=C(O)Cc1nn(Cc2nc3cc(Cl)cc(Cl)c3s2)c(=O)c2ccccc12 | inhibition [8]: 73%; ED50 (Rattus norvegicus [2]): 3.5 mg/kg; ED50 (Rattus norvegicus [10]): 2.8 mg/kg |
| 18 | O=C(O)Cc1nn(Cc2nc3ccccc3s2)c(=O)c2ccc(C(F)(F)F)cc12 | inhibition [4]: inactive |
| 2300 | COc1cc2nc(Cn3nc(CC(=O)O)c4ccccc4c3=O)sc2cc1F | inhibition (Rattus norvegicus [9]): inactive |
| 81 | O=C(O)Cc1nn(CSc2nc3ccccc3s2)c(=O)c2ccccc12 | – |
